From PubChem BioAssay
A selection: hits, their analogues and other compounds. The true share with any hit is near 1.4%.
Mot1-301 SUMO = blocks SUMOylation pathway, rescuing yeast Mot1-301 growth; S. cerevisiae Mot1-301 growth rescue, ATP luminescence, 38.5C; percent above DMSO median, 100 means doubled; growth rescue, % at 18.8 µM; AID 2716; 320,000 tested, 1% active;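 active = every valid replicate shows activation above 250% relative to neutral control wells; inactive = the rest, any valid replicate at or below 250%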;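 also: OY570 slx delta 5 strain wells were the positive control but not used for scaling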
T cell modulator = modulates CD8 T cell binding to vesicles | 330,000 tested, 0.068% active | AID 2052 | response (vesicle binding), % at 7 µM | 2C CD8+ T cell-vesicle binding, flow cytometry; stronger effect = lower value;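 active = response, share of CD8 T cells binding vesicles, and their 90th percentile fluorescence all below set limits, cut at about 80% in these data, passing the limit was not always enough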;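 also: values below 100% mean blocked vesicle binding to the CD8+ T cells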
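Material: murine 2C transgenic CD8+ T lymphocytes / Also added: QL9-peptide-loaded Drosophila micro-vesicles bearing Ld, ICAM-1 and B7-1 / Schedule: binding step 1.5 h, 37 °C, antibody labelling 20 min, ice / Signal: flow cytometry, PE anti-B7-1 (FL2) versus Alexa647 anti-CD8 (FL8), PFA-fixed / Evaluation: percent CD8+ FL2 mean versus row control / Benchmarks: naked versus QL9-loaded vesicles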
HIF activator = HIF pathway transcriptional activation | U2OS HRE-luciferase reporter, luminescence; normalized: DMSO 0%, desferrioxamine 100% | activation, % at 7.5 µM (by protocol) | 300,000 tested, 0.32% active | AID 1910;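 active = mean activation of at least 10% of the iron chelator positive control signal, with at least half of replicates also reaching 10%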
GASC-1 inh = human JMJD2C demethylase inhibition; Q9H3R0; GST-JMJD2C(1-420) H3K9me3 demethylation, DELFIA europium; inhibition, % at 2.35 µM; 330,000 tested, 0.069% active; AID 2099;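 active = more than half of a compound's replicate wells show inhibition beyond 50%, single wells judged on their own value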;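 also: signal counts dimethyl H3K9 product captured on neutravidin plate; 0% = median of DMSO wells and 100% = 0.3 times that DMSO median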
Target sequence (Q9H3R0 1-420 limits assumed): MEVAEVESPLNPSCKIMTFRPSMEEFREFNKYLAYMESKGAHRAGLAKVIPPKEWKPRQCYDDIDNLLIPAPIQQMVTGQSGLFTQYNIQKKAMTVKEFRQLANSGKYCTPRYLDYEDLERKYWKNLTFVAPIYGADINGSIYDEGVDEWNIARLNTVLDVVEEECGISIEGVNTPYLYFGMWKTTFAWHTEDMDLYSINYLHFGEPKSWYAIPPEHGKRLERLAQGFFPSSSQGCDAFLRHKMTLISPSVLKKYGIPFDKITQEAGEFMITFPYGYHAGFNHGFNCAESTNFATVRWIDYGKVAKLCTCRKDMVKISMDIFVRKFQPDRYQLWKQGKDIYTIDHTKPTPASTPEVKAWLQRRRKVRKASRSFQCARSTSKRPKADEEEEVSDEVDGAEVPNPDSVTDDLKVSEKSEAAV
* hit, by the source's call.

`O=S(=O)([N-]c1nc2ccccc2nc1-[n+]1ccccc1)c1ccccc1` gave Mot1-301 SUMO -4, T cell modulator 229, HIF activator 0 and GASC-1 inh -9.
O=C(CN1CCN(S(=O)(=O)c2ccc(Br)cc2)CC1)N/N=C/c1ccccc1C(=O)O was read as Mot1-301 SUMO -24, T cell modulator 408, HIF activator -1 and GASC-1 inh 3.
O=c1c2ccccc2nc2c3ccccc3c(NCCN3CCOCC3)nn12 was read as Mot1-301 SUMO 27, T cell modulator 270, HIF activator 26* and GASC-1 inh 16.
Cc1ccc(S(=O)(=O)NCCc2cn3nc(C)c(C)nc3n2)cc1C was read as Mot1-301 SUMO 267*, T cell modulator 427, HIF activator 0 and GASC-1 inh -3.
`Cc1ccccc1Nc1c(-c2ccccn2)nc2ccccn12` gave Mot1-301 SUMO -4, T cell modulator 265, HIF activator 13* and GASC-1 inh -8.
CCOC(=O)C(=NC1CCS(=O)(=O)C1)NNc1ccc(Br)cc1 (centres undefined) was read as Mot1-301 SUMO 372*, T cell modulator 609, HIF activator 0 and GASC-1 inh 8.
Cc1cccc(NC(=O)CSc2nnc(C)c(=O)n2N)c1 was read as Mot1-301 SUMO 461*, T cell modulator 171, HIF activator 0 and GASC-1 inh 13.
For COCCCNC(CC(=O)Nc1cc(C)cc(C)c1)C(=O)O (centres undefined) the results were Mot1-301 SUMO 1, T cell modulator 345, HIF activator 0 and GASC-1 inh -34.
`Oc1ccc(N=Nc2cccc(C(F)(F)F)c2)cc1C=Nc1ccc(N2CCOCC2)cc1` gave Mot1-301 SUMO 750, T cell modulator 0.0*, HIF activator 0 and GASC-1 inh -3.
For CC(C)(C)C(=O)NC(=S)N1CCCC1 the results were Mot1-301 SUMO -10, T cell modulator 229, HIF activator 0 and GASC-1 inh 1.
For O=C(CS(=O)(=O)c1ccccc1)Nc1ccc(N2CCOCC2)cc1 the results were Mot1-301 SUMO 107, T cell modulator inactive, HIF activator 20* and GASC-1 inh 7.
Screening COC(CNC(=O)[C@H](Cc1ccccc1)N1Cc2ccccc2C1=O)OC returned Mot1-301 SUMO 5, T cell modulator 315, HIF activator -8 and GASC-1 inh 1.
For CC1(c2ccc([N+](=O)[O-])cc2)NC(=O)N(CC(=O)Nc2cccnc2Cl)C1=O (centres undefined) the results were Mot1-301 SUMO 14, T cell modulator 832, HIF activator 0 and GASC-1 inh 20.
`O=C(COC(=O)c1cc(Cl)ccc1O)NCCC1=CCCCC1` gave Mot1-301 SUMO 0, T cell modulator 311, HIF activator -2 and GASC-1 inh 0.
`O=C(N/N=C/c1cc2cc3c(cc2nc1Cl)OCCO3)c1ccccc1O` gave Mot1-301 SUMO -4, T cell modulator 467, HIF activator 1 and GASC-1 inh -5.
`COc1ccccc1N1CCN(C(=O)C2CCCN(S(=O)(=O)c3ccc4c(c3)oc(=O)n4C)C2)CC1` (centres undefined) gave Mot1-301 SUMO 2, T cell modulator 103, HIF activator 0 and GASC-1 inh 3.
Screening CCN(CC)C(=O)Cn1cc(C(=O)C(=O)Nc2ccc3c(c2)OCCO3)c2ccccc21 returned Mot1-301 SUMO 434, T cell modulator 167, HIF activator 3 and GASC-1 inh 3.
CSC1=NS(=O)(=O)c2c(C)nn(C)c2S1 was read as Mot1-301 SUMO -9, T cell modulator 299, HIF activator 0 and GASC-1 inh -11.
For Cc1nn(CC(=O)Nc2ccc(Cl)cc2)c(=O)c2cc(-c3ccccc3)nn12 the results were Mot1-301 SUMO 11, T cell modulator 319, HIF activator 1 and GASC-1 inh -1.
`O=C(O)c1cccnc1Sc1ccccc1Cl` gave T cell modulator 181, HIF activator 0 and GASC-1 inh -5.
For Cc1cc(C)cc(N2CC(C(=O)Nc3cc(C)on3)CC2=O)c1 (centres undefined) the results were Mot1-301 SUMO 341*, T cell modulator 223, HIF activator -1 and GASC-1 inh 0.
`CCCCN=C1NC(=O)C(CC(=O)NCCc2ccc(OC)cc2)S1` (centres undefined) gave Mot1-301 SUMO 29, T cell modulator 246, HIF activator 0 and GASC-1 inh 4.
For Cc1ccc([C@@H]2CC=C(C(=O)O)[C@H](c3cccc(Cl)c3)N2S(=O)(=O)c2ccccc2C)cc1 the results were Mot1-301 SUMO 295*, T cell modulator 260 and GASC-1 inh 19.
O=C(CN(c1cccc([N+](=O)[O-])c1)S(=O)(=O)c1ccccc1)N1CCCCC1 was read as Mot1-301 SUMO 341*, T cell modulator 425, HIF activator 0 and GASC-1 inh 6.
For O=S(=O)(NC1CCN(Cc2ccccc2)CC1)c1ccc2ccccc2c1 the results were Mot1-301 SUMO 322*, T cell modulator 232, HIF activator 0 and GASC-1 inh -2.
CN(CC(=O)Nc1ccc(F)c(F)c1F)C(=O)/C=C/c1ccco1 was read as Mot1-301 SUMO 19, T cell modulator 215 and GASC-1 inh 8.
For CCOC(=O)CSc1nc(COc2ccccc2)nc2ccccc12 the results were Mot1-301 SUMO -24, T cell modulator 47*, HIF activator 1 and GASC-1 inh -7.
For Cc1csc(NC(=O)CSc2nnc(NC(=O)NC(C)(C)C)s2)n1 the results were Mot1-301 SUMO 5, T cell modulator 310, HIF activator 1 and GASC-1 inh 0.
`N#CC(C#N)=C1C=CC=CN1/C(=C\c1ccco1)C(=O)c1ccc(Br)cc1` gave Mot1-301 SUMO 291*, T cell modulator 263 and GASC-1 inh 0.
Screening COc1ccc(CCNC(=O)COC(=O)CCC(=O)c2ccc(F)cc2)cc1OC returned Mot1-301 SUMO -4, T cell modulator 536, HIF activator 299* and GASC-1 inh -3.
`CCOc1ccc(CCNC(=O)CSc2n[nH]c(N)n2)cc1OCC` gave Mot1-301 SUMO 357*, T cell modulator 632, HIF activator -1 and GASC-1 inh -14.
For CC(NC(=O)C1CCC(CNS(=O)(=O)c2ccc3c(c2)C(C)(C)C(=O)N3C)CC1)c1ccccc1 (centres undefined) the results were Mot1-301 SUMO -20, T cell modulator 868, HIF activator -1 and GASC-1 inh 1.
For Cc1cccc(-n2ccnc2CN2CCC(CO)(Cc3ccccc3)CC2)c1 the results were Mot1-301 SUMO 643*, T cell modulator 131, HIF activator -1 and GASC-1 inh 18.
For COC(=O)c1ccc(N2C(=O)CC(N(C)CCc3ccc(OC)c(OC)c3)C2=O)cc1 (centres undefined) the results were Mot1-301 SUMO 303*, T cell modulator 428, HIF activator 0 and GASC-1 inh 0.
